Assay results: ChEMBL document CHEMBL2157865, “Novel 3-substituted-1-aryl-5-phenyl-6-anilinopyrazolo[3,4-d]pyrimidin-4-ones: docking, synthesis and pharmacological evaluation as a potential anti-inflammatory agents” (Bioorg Med Chem Lett, 2012)

Tests used:
Rattus norvegicus [1] = experiment: Antiinflammatory activity in Wistar albino rat assessed as inhibition of carrageenan-induced paw edema at 25 mg/kg, po after 1 hr (reference value: 0.85 +/- 0.01%); format: functional
Rattus norvegicus [2] = experiment: Antiinflammatory activity in Wistar albino rat assessed as inhibition of carrageenan-induced paw edema at 25 mg/kg, po after 2 hrs (reference value: 1.11 +/- 0.02%); format: functional
Rattus norvegicus [3] = experiment: Antiinflammatory activity in Wistar albino rat assessed as inhibition of carrageenan-induced paw edema at 25 mg/kg, po after 3 hrs (reference value: 1.08 +/- 0.41%); format: functional
Rattus norvegicus [4] = experiment: Toxicity in Wistar albino rat assessed as ulcer index at 75 mg/kg/day, po administered for 4 days measured after 12 hrs fasting post-last dose; format: organism-based; design: route oral; settings: in vivo
In short: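 Male Wistar albino rats, 170–200 g, six per group, with control and standard groups. Compounds suspended in 1% w/v Tween 80 in water and dosed orally at 75 mg/kg/day on all 4 days. Rats fasted 12 h after last dose, then decapitated. Stomach opened along greater curvature and washed with distilled water and Krebs solution. Gastric lesions counted and ulcer index calculated per Szelenyi and Thiemer.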

| SMILES | inhibition in vivo at 25 mg/kg (Rattus norvegicus [1]) [%] | inhibition in vivo at 25 mg/kg (Rattus norvegicus [2]) [%] | inhibition in vivo at 25 mg/kg (Rattus norvegicus [3]) [%] | UI (Rattus norvegicus [4]) |
| --- | --- | --- | --- | --- |
| CSc1nn(-c2ccccc2)c2nc(Nc3ccccc3)n(-c3ccccc3)c(=O)c12 | 46.1 | 36.6 | 25.4 | 4.66 |
| CSc1nn(-c2ccc([N+](=O)[O-])cc2)c2nc(Nc3ccccc3)n(-c3ccccc3)c(=O)c12 | 42.1 | 37.7 | 26.6 | 7.5 |
| CSc1nn(-c2ccc(S(N)(=O)=O)cc2)c2nc(Nc3ccccc3)n(-c3ccccc3)c(=O)c12 | 68.8 | 54.1 | 35.2 | 7.83 |
| O=c1c2c(Nc3ccccc3)nn(-c3ccccc3)c2nc(Nc2ccccc2)n1-c1ccccc1 | 48.1 | 43.4 | 17.1 |  |
| O=c1c2c(Nc3ccccc3)nn(-c3ccc([N+](=O)[O-])cc3)c2nc(Nc2ccccc2)n1-c1ccccc1 | 43.9 | 40.8 | 14.1 |  |
| NS(=O)(=O)c1ccc(-n2nc(Nc3ccccc3)c3c(=O)n(-c4ccccc4)c(Nc4ccccc4)nc32)cc1 | 60.2 | 54.8 | 39.6 |  |
| O=c1c2c(Nc3ccc([N+](=O)[O-])cc3)nn(-c3ccccc3)c2nc(Nc2ccccc2)n1-c1ccccc1 | 29.4 | 29 | 15.1 |  |
| O=c1c2c(Nc3ccc([N+](=O)[O-])cc3)nn(-c3ccc([N+](=O)[O-])cc3)c2nc(Nc2ccccc2)n1-c1ccccc1 | 23.9 | 19.4 | 16.8 |  |
| NS(=O)(=O)c1ccc(-n2nc(Nc3ccc([N+](=O)[O-])cc3)c3c(=O)n(-c4ccccc4)c(Nc4ccccc4)nc32)cc1 | 67 | 55.3 | 39.1 |  |
| Cc1ccc(Nc2nn(-c3ccccc3)c3nc(Nc4ccccc4)n(-c4ccccc4)c(=O)c23)cc1 | 55.7 | 53.4 | 32.9 | 3.2 |
| Cc1ccc(Nc2nn(-c3ccc([N+](=O)[O-])cc3)c3nc(Nc4ccccc4)n(-c4ccccc4)c(=O)c23)cc1 | 46.6 | 39.8 | 30.2 | 16.72 |
| Cc1ccc(Nc2nn(-c3ccc(S(N)(=O)=O)cc3)c3nc(Nc4ccccc4)n(-c4ccccc4)c(=O)c23)cc1 | 77 | 63.4 | 43.7 | 9.5 |
| O=c1c2c(Nc3ccc(Cl)cc3)nn(-c3ccccc3)c2nc(Nc2ccccc2)n1-c1ccccc1 | 47.5 | 44 | 28.6 |  |
| O=c1c2c(Nc3ccc(Cl)cc3)nn(-c3ccc([N+](=O)[O-])cc3)c2nc(Nc2ccccc2)n1-c1ccccc1 | 39.6 | 39 | 20.6 |  |
| NS(=O)(=O)c1ccc(-n2nc(Nc3ccc(Cl)cc3)c3c(=O)n(-c4ccccc4)c(Nc4ccccc4)nc32)cc1 | 69.8 | 56.3 | 38.3 |  |
| Cc1ccc(-c2cc(C(F)(F)F)nn2-c2ccc(S(N)(=O)=O)cc2)cc1 [CELECOXIB] | 78.1 | 58.6 | 39.6 | 9.58 |
| O=C([O-])Cc1ccccc1Nc1c(Cl)cccc1Cl.[Na+] [DICLOFENAC SODIUM] | 75.8 | 57.2 | 42.8 | 39.17 |
